Reference: ChEMBL document CHEMBL1123100, “Angiotensin converting enzyme inhibitors: 1,5-benzothiazepine derivatives” (J Med Chem, 1985)

Columns and labels:
[1] = molecular target: T1, Angiotensin-converting enzyme (Rattus norvegicus, UniProt P47820); experiment: Inhibition of Angiotensin I converting enzyme in rat
T1 sequence (P47820 whole entry): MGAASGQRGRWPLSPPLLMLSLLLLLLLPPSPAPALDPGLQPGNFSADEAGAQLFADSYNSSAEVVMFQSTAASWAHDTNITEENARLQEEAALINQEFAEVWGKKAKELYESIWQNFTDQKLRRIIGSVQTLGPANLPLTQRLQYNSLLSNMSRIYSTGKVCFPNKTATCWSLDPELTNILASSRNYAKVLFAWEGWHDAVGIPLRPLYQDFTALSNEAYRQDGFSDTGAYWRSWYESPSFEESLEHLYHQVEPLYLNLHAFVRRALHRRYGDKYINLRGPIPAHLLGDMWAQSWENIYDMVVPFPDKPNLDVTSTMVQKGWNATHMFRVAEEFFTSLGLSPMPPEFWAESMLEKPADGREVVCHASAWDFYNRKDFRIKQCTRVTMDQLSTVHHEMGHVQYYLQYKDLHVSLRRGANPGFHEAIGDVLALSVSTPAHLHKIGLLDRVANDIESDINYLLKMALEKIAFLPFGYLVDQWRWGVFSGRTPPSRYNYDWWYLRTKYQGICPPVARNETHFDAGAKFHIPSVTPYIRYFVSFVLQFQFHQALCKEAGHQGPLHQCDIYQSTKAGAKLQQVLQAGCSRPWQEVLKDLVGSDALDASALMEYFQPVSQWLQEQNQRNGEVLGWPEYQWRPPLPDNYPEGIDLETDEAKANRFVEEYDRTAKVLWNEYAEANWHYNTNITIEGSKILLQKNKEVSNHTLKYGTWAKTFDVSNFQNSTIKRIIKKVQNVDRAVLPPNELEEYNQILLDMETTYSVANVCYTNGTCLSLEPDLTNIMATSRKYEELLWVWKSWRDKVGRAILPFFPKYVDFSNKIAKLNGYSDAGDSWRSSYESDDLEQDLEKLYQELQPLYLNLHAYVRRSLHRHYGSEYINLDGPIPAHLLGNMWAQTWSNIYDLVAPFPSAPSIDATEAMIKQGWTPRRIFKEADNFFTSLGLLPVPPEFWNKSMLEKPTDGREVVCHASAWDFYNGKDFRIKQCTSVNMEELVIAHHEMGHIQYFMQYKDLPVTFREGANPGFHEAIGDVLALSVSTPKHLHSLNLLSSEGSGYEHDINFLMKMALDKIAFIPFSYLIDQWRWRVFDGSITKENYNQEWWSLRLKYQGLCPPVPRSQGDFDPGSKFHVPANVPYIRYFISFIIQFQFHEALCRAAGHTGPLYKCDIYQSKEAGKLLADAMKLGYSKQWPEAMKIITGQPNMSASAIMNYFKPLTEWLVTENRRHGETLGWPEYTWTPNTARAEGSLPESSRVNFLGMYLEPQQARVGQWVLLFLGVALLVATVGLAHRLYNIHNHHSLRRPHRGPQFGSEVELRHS

Rattus norvegicus [2] = experiment: Percent inhibition of angiotensin I (AI) pressor response after intravenous administration (dose of 0.05 mg/kg)to conscious normotensive rats; assay type: functional
In short: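 Angiotensin I pressor response measured in conscious normotensive rats, 15 min after intravenous dosing of test compound; value is percent inhibition of the pressor response.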

Rattus norvegicus [3] = experiment: Percent inhibition of angiotensin I (AI) pressor response after oral administration (dose of 1.0 mg/kg) to conscious normotensive rats; assay type: functional
In short: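 Angiotensin I pressor response measured in conscious normotensive rats, 1 h after oral dosing of test compound; value is percent inhibition of the pressor response.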

Rattus norvegicus [4] = experiment: The maximal change in blood pressure recorded during the 4-day test period in spontaneously hypertensive rats (SHR) after oral administration; assay type: functional

Row | SMILES | IC50 [1] | inhibition in vivo at 0.05 mg/kg (Rattus norvegicus [2]) | inhibition in vivo at 1 mg/kg (Rattus norvegicus [3]) | Max delta BP (Rattus norvegicus [4])
1 | O=C(O)CN1C(=O)[C@@H](NC(CCc2ccccc2)C(=O)O)CS(=O)(=O)c2ccccc21 (stereo partly specified) | 2900 nM |  |  | 
2 | CCOC(=O)C(CCc1ccccc1)N[C@H]1CSc2ccccc2N(CC(=O)O)C1=O (stereo partly specified) | 8000 nM |  |  | 
3 | O=C(O)CN1C(=O)[C@@H](N[C@@H](CCc2ccccc2)C(=O)O)CSc2ccccc21 | 2.9 nM |  |  | 
4 | CCOC(=O)CN1C(=O)[C@@H](NC(CCc2ccccc2)C(=O)OCC)CCc2ccccc21 (stereo partly specified) | 430 nM | 77% | 88% | -76 mmHg
5 | O=C(O)CN1C(=O)[C@@H](NC(CCc2ccccc2)C(=O)O)CSc2ccccc21 (stereo partly specified) | 9.8 nM |  |  | 
6 | O=C(O)CN1C(=O)[C@@H](N[C@H](CCc2ccccc2)C(=O)O)CSc2ccccc21 | 240 nM |  |  | 
7 | O=C(O)CN1C(=O)[C@@H](NC(CCc2ccccc2)C(=O)O)CCc2ccccc21 (stereo partly specified) | 1.7 nM |  |  | 
8 | O=C(O)CN1C(=O)[C@@H](NC(CCc2ccccc2)C(=O)O)C[S+]([O-])c2ccccc21 (stereo partly specified) | 5.9 nM |  |  | 
9 | CCOC(=O)C(CCc1ccccc1)NC1CSc2ccccc2N(CC(=O)O)C1=O (stereo in doubt; 14a) | 860 nM |  |  | 
10 | CCOC(=O)C(CCc1ccccc1)NC1CSc2ccccc2N(CC(=O)O)C1=O.Cl (stereo in doubt; 14c) | 2200 nM | 75% | 39% | -35 mmHg
